Source: ChEMBL document CHEMBL1255487, “Preclinical evaluation of the antifolate QN254, 5-chloro- N'6'-(2,5-dimethoxy-benzyl)-quinazoline-2,4,6-triamine, as an antimalarial drug candidate” (Antimicrob Agents Chemother, 2010)
pIC50: −log10 of the molar value. The source made the active and inactive calls. No cut-off for these calls is given here.

Key:
Plasmodium berghei [1] = assay: Antimalarial activity against Plasmodium berghei ANKA infected in NMRI mice (Mus musculus) assessed as survival rate at 15 mg/kg, perorally administered as single dose; type: functional; settings: route oral
How it was run: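 Infection: 5 female NMRI mice (20–22 g) per group, inoculated intravenously with 0.2 ml of donor blood at 1 × 10^8 parasitized erythrocytes/ml. Oral administration in 0.5% carboxymethyl cellulose. Survival time recorded up to 30 days after infection and averaged per group.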

Plasmodium berghei [2] = assay: Antimalarial activity against Plasmodium berghei ANKA infected in NMRI mice (Mus musculus) assessed as mean survival time at 3 times 100 mg/kg, perorally; type: functional, organism-based; set-up: dose 100 mg/kg
Plasmodium berghei [3] = assay: Antimalarial activity against Plasmodium berghei ANKA infected in NMRI mice (Mus musculus) assessed as cure rate at 15 mg/kg, perorally administered as single dose measured on day 3 postinfection; type: functional; settings: route oral
How it was run: (§1)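 Female NMRI mice (20–22 g), 5 per group, infected intravenously with 0.2 ml of 1 × 10^8 parasitized erythrocytes/ml from a fresh donor mouse. Compound suspended in 0.5% carboxymethyl cellulose and given orally. Survival followed to day 30 post-infection; an animal was scored cured if it survived to day 30 without parasites.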

Plasmodium berghei [4] = assay: Antimalarial activity against Plasmodium berghei ANKA infected in NMRI mice (Mus musculus) assessed as cure rate at 30 mg/kg, perorally administered as single dose […]; type: functional; settings: route oral; how it was run: as §1
Plasmodium berghei [5] = assay: Antimalarial activity against Plasmodium berghei ANKA infected in NMRI mice (Mus musculus) assessed as cure rate at 100 mg/kg, perorally administered as single dose measured on […]; type: functional; settings: route oral; how it was run: as §1
Plasmodium berghei [6] = assay: Antimalarial activity against Plasmodium berghei ANKA infected in NMRI mice (Mus musculus) assessed as cure rate at 3 times 30 mg/kg, perorally measured […]; type: functional; settings: route oral; how it was run: as §1
Plasmodium berghei [7] = assay: Antimalarial activity against Plasmodium berghei ANKA infected in NMRI mice (Mus musculus) assessed as cure rate at 3 times 100 mg/kg, perorally measured on […]; type: functional; settings: route oral; how it was run: as §1
Mus musculus [8] = assay: Toxicity in NMRI mice (Mus musculus) infected with Plasmodium berghei ANKA at 10 mg/kg, perorally administered as single dose measured up to 30 days postinfection; type: organism-based; set-up: dose 10 mg/kg, route oral; settings: in vivo, po, 720 h
Mus musculus [9] = assay: Toxicity in NMRI mice (Mus musculus) infected with Plasmodium berghei ANKA at 100 mg/kg, perorally administered as single dose measured up to 30 days postinfection; type: organism-based; set-up: dose 100 mg/kg, route oral; settings: in vivo, po, 720 h
Mus musculus [10] = assay: Toxicity in NMRI mice (Mus musculus) infected with Plasmodium berghei ANKA at 3 times 60 mg/kg, perorally measured up to 30 days postinfection; type: organism-based; set-up: dose 60 mg/kg, route oral; settings: in vivo, po, 720 h
Mus musculus [11] = assay: Toxicity in NMRI mice (Mus musculus) infected with Plasmodium berghei ANKA at 3 times 100 mg/kg, perorally measured up to 30 days postinfection; type: organism-based; set-up: dose 100 mg/kg, route oral; settings: in vivo, po, 720 h
Rattus norvegicus [12] = assay: Toxicity in Wistar rat assessed as occurrence of massive bone marrow atrophy at => 50 mg/kg, po after 2 weeks; type: organism-based; set-up: dose 50 mg/kg, route oral; settings: in vivo, 336 h
How it was run: (§2)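 Male Wistar rats, about 10 weeks old (254–292 g), 5 per group, gavaged daily with 50, 150 or 500 mg/kg/day. Vehicle was 10% of 1% aqueous Solutol HS15 plus 90% of 0.5% aqueous methylcellulose; exploratory 2-week design. Clinical observations, body weight, food intake, hematology, clinical chemistry and gross pathology recorded. Histopathology covered gross lesions and selected organs in the control and low-dose groups.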

Rattus norvegicus [13] = assay: Toxicity in Wistar rat assessed as occurrence of inflammatory changes in gastric tract at => 50 mg/kg, po after 2 weeks; type: organism-based, Stomach; set-up: dose 50 mg/kg, route oral; settings: in vivo, 336 h; how it was run: as §2
Plasmodium berghei [14] = assay: Antimalarial activity against Plasmodium berghei ANKA infected in perorally dosed NMRI mice (Mus musculus) assessed as reduction in parasitemia administered as single dose measured on day 3 postinfection; type: functional; settings: po, 72 h
Plasmodium falciparum [15] = assay: Antimalarial activity against pyrimethamine-resistant Plasmodium falciparum clinical isolate harboring S108N, C59R mutation in DHFR assessed as decrease in parasitaemia; type: functional, organism-based
How it was run: (§3)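 P. falciparum grown in RPMI 1640 with 10% (v/v) human serum, 25 mM bicarbonate, 2 mM glutamine, 25 mM HEPES, 5 nM para-aminobenzoic acid and 23 nM folic acid. Parasites exposed to a concentration series. Read-out is [3H]hypoxanthine incorporation into nucleic acid. IC50 taken from non-linear regression of the dose–response curve.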

Plasmodium falciparum [16] = assay: Antimalarial activity against pyrimethamine-resistant Plasmodium falciparum clinical isolate harboring S108N, N51I, C59R mutation in DHFR assessed as decrease in parasitaemia; type: functional, organism-based; how it was run: as §3
Plasmodium falciparum [17] = assay: Antimalarial activity against pyrimethamine-resistant Plasmodium falciparum V1/S harboring S108N, N51I, C59R, I164L mutation in DHFR assessed as decrease in parasitaemia; type: functional, organism-based; settings: V1S
[18] = Cmax in Wistar rat at 25 mg/kg, po; type: ADME, organism-based; set-up: dose 25 mg/kg, route oral; settings: in vivo
How it was run: (§4)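 Rats dosed with 25 mg/kg p.o. as a 2.5 mg/ml suspension in 0.5% CMC, or with 5 mg/kg i.v. at 1 mg/ml in 10% NMP, 30% PEG 400 and 60% of 10% vitamin E-TPGS. Plasma sampled over time, extracted with acidified acetonitrile (8:1) and quantified by LC-MS, LLOQ 12 ng/ml.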

[19] = Tmax in Wistar rat at 25 mg/kg, po; type: ADME, organism-based; set-up: dose 25 mg/kg, route oral; settings: in vivo; how it was run: as §4
[20] = AUC in CD-1 mouse at 25 mg/kg, po; type: ADME, organism-based; set-up: dose 25 mg/kg, route oral; settings: plasma
How it was run: (§5)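 Mice dosed with 25 mg/kg p.o. as a 2.5 mg/ml suspension in 0.5% CMC, or with 5 mg/kg i.v. at 1 mg/ml in 10% NMP, 30% PEG 400 and 60% of 10% vitamin E-TPGS. Blood sampled at several time points. Plasma extracted with acidified acetonitrile (8:1) and quantified by LC-MS, LLOQ 12 ng/ml.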

[21] = AUC in Wistar rat at 25 mg/kg, po; type: ADME, organism-based; set-up: dose 25 mg/kg, route oral; settings: plasma; how it was run: as §4
[22] = Volume of distribution in CD-1 mouse at 5 mg/kg, iv; type: ADME, organism-based; set-up: dose 5 mg/kg, route intravenous; settings: in vivo; how it was run: as §5
[23] = Volume of distribution in Wistar rat at 5 mg/kg, iv; type: ADME, organism-based; set-up: dose 5 mg/kg, route intravenous; settings: in vivo; how it was run: as §4
[24] = Half life in CD-1 mouse at 5 mg/kg, iv; type: ADME, organism-based; set-up: dose 5 mg/kg, route intravenous; settings: in vivo; how it was run: as §5
[25] = Half life in Wistar rat at 5 mg/kg, iv; type: ADME, organism-based; set-up: dose 5 mg/kg, route intravenous; settings: in vivo; how it was run: as §4
Plasmodium berghei [26] = assay: Antimalarial activity against Plasmodium berghei ANKA infected in NMRI mice (Mus musculus) assessed as reduction in parasitemia at 15 mg/kg, perorally administered as single dose measured on day 3 postinfection; type: functional; set-up: scale not given: the % may be the effect or the level left; settings: route oral
How it was run: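 P. berghei ANKA given intravenously to groups of 5 female NMRI mice (20–22 g): 0.2 ml of 1 × 10^8 parasitized erythrocytes/ml from a donor mouse. Oral dosing in 0.5% carboxymethyl cellulose. Parasitemia counted by microscopy. Activity is the control-minus-treated parasitemia difference, expressed as percent of untreated controls.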

COc1ccc(OC)c(CNc2ccc3nc(N)nc(N)c3c2Cl)c1
Survival (Plasmodium berghei [1]): 6 days
Activity (Plasmodium berghei [2]): inactive
Activity (Plasmodium berghei [3]): 0%
Activity (Plasmodium berghei [4]): 0%
Activity (Plasmodium berghei [5]): 50%
Activity (Plasmodium berghei [6]): 80%
Activity (Plasmodium berghei [7]): 20%
Activity (Mus musculus [8]): 0%
Activity (Mus musculus [9]): 0%
Activity (Mus musculus [10]): 40%
Activity (Mus musculus [11]): 80%
Activity (Rattus norvegicus [12]): Toxic
Activity (Rattus norvegicus [13]): Toxic
ED50 (Plasmodium berghei [14]): 7.2 mg/kg
ED90 (Plasmodium berghei [14]): 12.4 mg/kg
pIC50 (Plasmodium falciparum [15]): 8.35
pIC50 (Plasmodium falciparum [16]): 7.93
pIC50 (Plasmodium falciparum [17]): 8.12
Cmax [18]: 2800 nM
Tmax [19]: 4 h
AUC [20]: 44.6 µM·h
AUC [21]: 67.3 µM·h
Vd [22]: 2.85 L/kg
Vd [23]: 4.7 L/kg
half-life [24]: 0.8 h
half-life [25]: 3.5 h
Activity (Plasmodium berghei [26]): 73%
